V1R ag counter = V1a receptor agonism, counter-screen for OXTR agonists. CHO-V1R cells, Fluo-8 calcium fluorescence, agonist mode; 0% DMSO, 100% 3 nM vasopressin. P37288. 320,000 compounds, 0.25% hits. activation, % at 3 µM;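 active means activation above the mean activation of all tested compounds plus 3 SD, per screening run, cut at about 20% in these data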;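 further: signal is peak over basal fluorescence ratio across a 100 second FLIPR read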
OXTR potentiate = potentiators of human oxytocin receptor; CHO-OTR cells, Fluo-8 calcium fluorescence, potentiator mode; 0% = oxytocin EC15, 100% = EC100; AID 2445; activation, % at 3 µM; 320,000 compounds, 0.061% hits;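 active means activation above that plate's cutoff, the mean activation of tested compounds plus 3 SD, cut at about 6.6% in these data, passing the limit was not always enough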;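 further: 100% uses oxytocin at 75 nM as the full agonist control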
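Dosing: Single dose, 3.0 µM nominal final compound concentration | Material: Human OTR in CHO cells | Technique: Kinetic Fluo-8 calcium fluorescence | Benchmarks: EC15 oxytocin alone as 0%, 75 nM oxytocin as 100% | Probe or stimulus: Oxytocin at about EC15, sub-maximal agonist stimulus | Incubation: Compound 6 min at room temperature before oxytocin, 100 s read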
OX1R antag-1 = blocks the human orexin 1 receptor; O43613; OX1R-expressing cells, FRET antagonist read-out; inhibition, % at 6.6 µM; 330,000 compounds, 1.8% hits; in the data active means inhibition mostly above about 38%, no sharp cut-off; inactive means mostly below about 40%;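 further: 0% = agonist challenge alone and 100% = reference antagonist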
Target sequence (O43613 whole entry, looked up): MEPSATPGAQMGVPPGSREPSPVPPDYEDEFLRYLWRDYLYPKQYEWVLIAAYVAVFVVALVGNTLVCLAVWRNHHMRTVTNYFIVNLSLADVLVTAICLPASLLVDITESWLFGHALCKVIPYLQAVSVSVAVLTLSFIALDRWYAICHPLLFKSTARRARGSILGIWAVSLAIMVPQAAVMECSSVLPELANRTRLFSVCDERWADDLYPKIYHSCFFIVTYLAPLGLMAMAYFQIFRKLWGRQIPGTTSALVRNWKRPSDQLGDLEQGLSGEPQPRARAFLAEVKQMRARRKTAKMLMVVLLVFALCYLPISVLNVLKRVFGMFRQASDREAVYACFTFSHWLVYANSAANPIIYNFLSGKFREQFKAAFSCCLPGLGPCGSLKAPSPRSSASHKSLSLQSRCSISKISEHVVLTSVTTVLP
OX1R antag-2 = blocks the human orexin 1 receptor. O43613. CHO/OX1R cells, Fluo-8 calcium fluorescence, orexin A. inhibition, % at 5 µM. 330,000 compounds, 0.43% hits;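 active means inhibition above its plate's threshold, mean inhibition of all tested compounds on the plate plus 3 SD, cut at about 37% in these data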;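 further: 0% = orexin A challenge wells and 100% = SB-334867-A antagonist wells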
CHO parental Ca = signal in parental CHO cells, OX1R antagonist counter-screen | parental CHO-K1, ATP-induced calcium, Fluo-8 fluorescence | AID 463079 | 330,000 compounds, 0.63% hits | inhibition, % at 5.6 µM;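 active means inhibition above that plate's mean sample inhibition plus 3 SD, cut at about 26% in these data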;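 further: 0% = ATP-challenged DMSO wells and 100% = DMSO wells without ATP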
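Measured by: calcium-sensitive Fluo-8 fluorescence / Test system: CHO parental line / Controls: ATP-challenged DMSO wells low, unchallenged DMSO wells high / Measure: % inhibition / Compound: single nominal dose of 5.6 µM per compound / Replicates: single well per compound, no replicates / Reagent: ATP as calcium-mobilizing challenge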
OXTR ag = human OXTR agonism | 320,000 compounds, 0.32% hits | CHO-OTR cells, Fluo-8 calcium fluorescence; normalized: DMSO 0%, oxytocin 100% | AID 2435 | activation, % at 3 µM;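 active means activation above the mean of all tested compounds plus 3 SD, cutoff set per screening run, cut at about 20% in these data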;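 further: peak over basal fluorescence ratio from a 100 s FLIPR kinetic read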
OX1R Ca confirm = OX1R (human) antagonism, confirmed. shares compounds with OX1R antag-2. CHO/OX1R cells, orexin A calcium Fluo-8 fluorescence. inhibition, % at 5 µM. 1,100 compounds, 38% hits. AID 492963; in the data active means inhibition above about 29%;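 further: 0% = agonist challenge alone and 100% = reference antagonist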
CHO Ca counter = counter-screen: parental CHO calcium response change, triplicate. shares compounds with OX1R antag-2. 1,100 compounds, 9.3% hits. inhibition, % at 5.6 µM. parental CHO-K1, ATP-induced calcium, Fluo-8 fluorescence;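 active means inhibition above a per-plate limit, the mean inhibition of that plate's test compounds plus 3 SD, cut at about 25% in these data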;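 further: 0% = ATP challenge with DMSO and 100% = DMSO without ATP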
* hit, by the source's call; · = no result given. An excerpt weighted towards active compounds, which were near 2.6% of everything screened.

SMILES	V1R ag counter	OXTR potentiate	OX1R antag-1	OX1R antag-2	CHO parental Ca	OXTR ag	OX1R Ca confirm	CHO Ca counter
O=C(Oc1ccc(Cl)c2cccnc12)N1CCOCC1	0	-5	13	-7	-22	-1	·	·
CC1=C(C(=O)OCc2ccc3c(c2)OCO3)C(c2cccc([N+](=O)[O-])c2)NC(=O)N1 (stereo not given)	2	-20	12	25	0	2	5	-8
CN(C(=O)Cn1nnc2ccccc2c1=O)C1CCCCC1	1	-1	24	-9	-10	0	·	·
CNc1snc(C)c1C(=O)OCC(=O)c1ccc(Cl)cc1	7	-10	19	37	2	8	16	45*
Cc1cc(C)c(NC(=O)CN(C)CC(=O)Nc2cccc(S(=O)(=O)N(C)c3ccccc3)c2)c(C)c1	6	-7	16	37*	1	1	8	-10
O=C(O)C1C2CCC(C2)C1C(=O)N1CCCC1 (stereo not given)	0	-9	2	-4	-10	0	·	·
O=C(CSC(=O)c1ccccc1)Nc1ccccc1F	0	-5	0	-3	-7	0	·	·
COc1cc(-c2c(C#N)c(N)nc3c2c(C)nn3-c2ccc(C)c(C)c2)cc(OC)c1OC	0	-5	1	-11	-17	0	·	·
CCC(NC(=O)CSc1nnnn1C1CC1)c1ccc(Br)cc1 (stereo not given)	2	-5	3	-9	-11	2	·	·
NC(=S)NN=C1c2cc(OCCN3CCOCC3)ccc2-c2ccc(OCCN3CCOCC3)cc21	1	-2	4	-16	-4	-2	·	·
O=c1[nH]cnc2ccccc12	-1	3	9	-1	-2	1	·	·
COc1cc(CN2CC(=O)N(c3ccccc3Cl)C2=S)cc(OC)c1OC	11	-23	39	39	1	7	68*	1
COc1ccc(-c2csc(NC(=O)c3ccco3)n2)cc1	-1	-6	29	-31	-19	-2	·	·
Cc1ccc(-c2cc3nc(-c4ccccc4)cc(N4CCC5(CC4)OCCO5)n3n2)cc1	-1	-12	40	39	12	0	36*	-10
CCCCOc1ccc(S(=O)(=O)N2CCCCCC2)cc1	0	-12	-1	42	5	-1	-14	13
O=c1c(/C=C(\O)c2ccccc2)nc2ccccc2n1-c1ccccc1	1	-9	27	61*	-8	2	-7	-5
Cc1ccc(Cc2cnc(NC(=O)c3ccco3)s2)cc1	1	-6	17	-2	-9	-1	·	·
COc1cc([N+](=O)[O-])ccc1NC(=O)COC(=O)c1ccc(NC(N)=O)cc1	2	-12	6	-5	-7	0	·	·
O=C(C1COc2ccccc2O1)N1CCN(c2ccc([N+](=O)[O-])cc2)CC1 (stereo not given)	4	-5	14	19	-6	5	·	·
O=[N+]([O-])c1ccc(/C=N\NS(=O)(=O)c2ccc(F)cc2)o1	1	-7	7	27	1	1	-3	3
COCCOc1ccc(C(F)(F)F)cc1NC(=O)c1ccc(F)cc1	0	-8	-12	-19	-24	-2	·	·
COC(=O)c1ccc2c(c1)C(C)(C)C(/C=C/c1ccccc1O)=[N+]2C	15	-9	31	33	21	17	57*	46*
O=C(CSC1=Nc2ccccc2C2CC=NN12)NCc1ccco1 (stereo not given)	0	3	33	57*	-4	0	24	4
